In ChEMBL document CHEMBL4376888, “Discovery of Potent, Selective, and Direct Acid Sphingomyelinase Inhibitors with Antidepressant Activity” (J Med Chem, 2020):
Activity calls are given as the source filed them. The rule behind the calls is not given here.

Columns and labels:
[1] = Drug concentration in Sprague-Dawley rat plasma at 48 mg/kg, ip after 0.5 hrs by LC-MS/MS analysis; type: ADME, organism-based
Outline: (§1)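 Nine female SD rats, three per time point, single ip dose of 48 mg/Kg. At 0.5, 2 and 4 h rats were anesthetized with CO2. Heart blood was taken into EDTA-K2 and centrifuged 1500 g, 10 min, for plasma. Brain was weighed and homogenized 1:5 in 20% methanol-water. LC-MS/MS on a C18 column. Mean of 3.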

[2] = Drug concentration in Sprague-Dawley rat brain at 48 mg/kg, ip after 0.5 hrs by LC-MS/MS analysis; type: ADME, organism-based; conditions: read-out: Drug uptake; outline: as §1
[3] = Drug concentration in Sprague-Dawley rat plasma at 48 mg/kg, ip after 2 hrs by LC-MS/MS analysis; type: ADME, organism-based; outline: as §1
[4] = target: T1, Sphingomyelin phosphodiesterase (Homo sapiens, UniProt P17405); experiment: Inhibition of human Huh7 cell derived acid sphingomyelinase using NBD-sphingomyelin as substrate after 30 mins by fluorescence based assay
T1 sequence (P17405 whole entry): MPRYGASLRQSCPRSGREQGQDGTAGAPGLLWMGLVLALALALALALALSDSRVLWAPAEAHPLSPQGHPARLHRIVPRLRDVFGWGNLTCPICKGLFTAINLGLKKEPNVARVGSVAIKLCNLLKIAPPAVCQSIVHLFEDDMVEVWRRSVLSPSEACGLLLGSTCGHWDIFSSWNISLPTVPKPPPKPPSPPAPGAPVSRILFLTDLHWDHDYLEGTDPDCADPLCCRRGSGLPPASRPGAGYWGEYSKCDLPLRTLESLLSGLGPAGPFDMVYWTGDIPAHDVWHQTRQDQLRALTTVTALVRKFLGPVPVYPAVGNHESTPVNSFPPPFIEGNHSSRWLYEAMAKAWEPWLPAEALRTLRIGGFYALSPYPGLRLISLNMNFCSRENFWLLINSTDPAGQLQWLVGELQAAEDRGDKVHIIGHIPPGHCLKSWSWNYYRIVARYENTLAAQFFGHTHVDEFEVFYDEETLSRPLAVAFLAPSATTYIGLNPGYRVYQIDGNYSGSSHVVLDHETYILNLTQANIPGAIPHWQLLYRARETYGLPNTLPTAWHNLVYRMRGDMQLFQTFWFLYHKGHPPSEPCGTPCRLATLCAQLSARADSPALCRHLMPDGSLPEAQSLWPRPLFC
Outline: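 Cultured cells were lysed in 25 mM Tris-HCl pH 7.4, 5 mM EDTA, sonicated and cleared at 300 g. 400 μg protein incubated with NBD-sphingomyelin in 100 mM sodium acetate pH 4.7, 1% Triton X-100, 40 mM CaCl2, 100 μM ZnCl2. Inhibitors added in DMSO, 37 °C, 30 min. Stopped with chloroform/methanol 2:1; NBD-ceramide fluorescence after TLC.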

[5] = Ratio of drug uptake in Sprague-Dawley rat brain to plasma at 48 mg/kg, ip after 30 mins by LC-MS/MS analysis; type: ADME, organism-based; conditions: read-out: BPR; outline: as §1
Rattus norvegicus [6] = experiment: In vivo inhibition of acid sphingomyelinase in Sprague-Dawley rat model of reserpine-induced depression assessed as reduction in enzyme activity in cerebral cortex at 24 mg/kg, ip administered twice daily for 2 weeks measured post-last dose by NBD-sphingomyelin substrate-based fluorescence assay (reference value: 53%); parameters: scale not given: the % may be the effect or the level left
Rattus norvegicus [7] = experiment: Antidepressant activity in Sprague-Dawley rat model of reserpine-induced depression assessed as reduction in total time spent in center at 6 to 24 mg/kg, ip administered twice daily for 2 weeks measured for 5 mins by open field test; type: functional, organism-based
Outline: (§2)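 Female SD rats (6-8 weeks, 200 g) given reserpine 4 mg/Kg ip daily to induce depression; test agent in 5% DMSO, 2% Tween 80, 5% glucose, ip twice daily for two weeks. Open field: 100×100 cm box, 25 squares, walls about 42 cm, tested 7:30–12:00. Rat placed in central square; centre time, grid crossings, rearing and grooming recorded over 5 min. n=8, mean ± SD.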

[8] = Drug concentration in Sprague-Dawley rat plasma at 48 mg/kg, ip after 4 hrs by LC-MS/MS analysis; type: ADME, organism-based; outline: as §1
[9] = Ratio of drug uptake in Sprague-Dawley rat brain to plasma at 48 mg/kg, ip after 2 hrs by LC-MS/MS analysis; type: ADME, organism-based; conditions: read-out: BPR; outline: as §1
Rattus norvegicus [10] = experiment: In vivo inhibition of acid sphingomyelinase in Sprague-Dawley rat model of reserpine-induced depression assessed as residual enzyme activity in hippocampus at 24 mg/kg, ip administered twice daily for 2 weeks measured post-last dose by NBD-sphingomyelin substrate-based fluorescence assay (reference value: 73%); type: functional
Outline: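 Cortex and hippocampus taken from half brain of reserpine-model rats treated ip twice daily for two weeks. Total protein by BCA. ASM assay on 300 μg protein with 4 μg NBD-sphingomyelin, run as the in vitro assay. NBD-ceramide fluorescence on TLC, expressed relative to normal control set at 100%. n=5, mean ± SD.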

Rattus norvegicus [11] = experiment: Antidepressant activity in ip dosed Sprague-Dawley rat model of reserpine-induced depression assessed as increase in sugar consumption treated twice daily for 2 weeks measured after 2 days of […] followed by 20 hrs water depletion and fasting by sugar water preference test; type: functional, organism-based
Outline: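 Reserpine model (4 mg/Kg ip daily) in female SD rats, treated ip twice daily for two weeks in DMSO/Tween 80/glucose vehicle. Drinking water replaced with 10% sucrose for 48 h, then food and water withheld for 20 h. Rats then given 10% sucrose and intake volume measured. n=8, mean ± SD.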

Rattus norvegicus [12] = experiment: Antidepressant activity in Sprague-Dawley rat model of reserpine-induced depression assessed as increase in frequency of upright at 6 to 24 mg/kg, ip administered twice daily for 2 weeks measured for 5 mins by open field test; type: functional, organism-based; outline: as §2
Rattus norvegicus [13] = experiment: Antidepressant activity in Sprague-Dawley rat model of reserpine-induced depression assessed as increase in grooming frequency at 6 to 24 mg/kg, ip administered twice daily for 2 weeks measured for 5 mins by open field test; type: functional, organism-based; outline: as §2
NIH3T3 = experiment: Cytotoxicity against mouse NIH/3T3 cells assessed as reduction in cell viability after 24 hrs by MTT assay; type: cell-based; conditions: Mus musculus, NIH3T3, 24 h
Outline: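 NIH3T3 cells in DMEM with 10 % FBS at 37 °C, 5 % CO₂, grown overnight, then inhibitor added for 24 h; viability read by MTT.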

[14] = target: T1, Sphingomyelin phosphodiesterase; experiment: Inhibition of recombinant human acid sphingomyelinase (His62 to Pro628 residues) using NBD-sphingomyelin as substrate after 30 mins by fluorescence based assay
Outline: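 Buffer 100 mM sodium acetate pH 4.7, 1% Triton X-100, 40 mM CaCl2, 100 μM ZnCl2. Inhibitors in DMSO at various concentrations, 37 °C, 30 min. NBD-ceramide fluorescence after chloroform/methanol extraction and TLC.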

[15] = Drug concentration in Sprague-Dawley rat brain at 48 mg/kg, ip after 4 hrs by LC-MS/MS analysis; type: ADME, organism-based; conditions: read-out: Drug uptake; outline: as §1
[16] = Drug concentration in Sprague-Dawley rat brain at 48 mg/kg, ip after 2 hrs by LC-MS/MS analysis; type: ADME, organism-based; conditions: read-out: Drug uptake; outline: as §1

O=C(NO)c1cc(OCc2ccc(-c3ccc(Cl)cc3)cc2)no1
concentration at 0.5 h [1]: 0.709 µg/mL | concentration at 0.5 h [2]: 2120 ng/g | concentration at 2 h [3]: 0.762 µg/mL | IC50 [4]: 0.32 µM | Kp at 0.5 h [5]: 2.94 | Activity (Rattus norvegicus [6]): 27% | Activity (Rattus norvegicus [7]): Active | concentration at 4 h [8]: 0.144 µg/mL | Kp at 2 h [9]: 6.49 | Activity (Rattus norvegicus [10]): 33% | Activity (Rattus norvegicus [11]): Dose-dependent effect | Activity (Rattus norvegicus [12]): Active | Activity (Rattus norvegicus [13]): Active | IC50 (NIH3T3): 161 µM | IC50 [14]: 3.37 µM | concentration at 4 h [15]: 1300 ng/g | concentration at 2 h [16]: 4760 ng/g
